Assay results as given in ChEMBL document CHEMBL4257442, “An insight into tetrahydro-β-carboline-tetrazole hybrids: synthesis and bioevaluation as potent antileishmanial agents” (Medchemcomm, 2017).

Legend:
Leishmania donovani [1] = assay: Antileishmanial activity against Leishmania donovani MHOM/IN/80/Dd8 promastigotes harboring luciferase reporter gene after 72 hrs by Steady-Glo luminescence assay; type: functional, organism-based; settings: MHOM/IN/80/Dd8, 72 h
In short: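 Extracellular promastigotes of the L. donovani WHO reference strain MHOM/IN/80/Dd8. IC50 is the concentration giving 50% inhibition of parasite growth. Values are the average of three independent assays, given as average ± standard error.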

Leishmania donovani [2] = assay: Antileishmanial activity against Leishmania donovani MHOM/IN/80/Dd8 amastigotes harboring luciferase reporter gene infected in mouse J774A.1 cells after 72 hrs by Steady-Glo luminescence assay; type: functional, organism-based; settings: MHOM/IN/80/Dd8, J774.A1, 72 h
In short: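 Intracellular L. donovani amastigotes in murine macrophages, with firefly luciferase reporter expression. IC50 is the concentration giving 50% inhibition of parasite growth. Values are the average of three independent assays, given as average ± standard error.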

[3] = Selectivity index, ratio of CC50 for mouse J774A.1 cells to IC50 for Leishmania donovani MHOM/IN/80/Dd8 amastigote forms infected in mouse J774A.1 cells; type: toxicity, cell-based; settings: read-out: Ratio CC50/IC50
In short: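 SI was calculated as the cytotoxicity CC50 in J-774A.1 cells divided by the anti-amastigote IC50. The amastigote assay used murine macrophages expressing a firefly luciferase reporter, infected with intracellular L. donovani. Each IC50 and CC50 is the average of three independent assays.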

Leishmania donovani [4] = assay: Antileishmanial activity against Leishmania donovani MHOM/IN/80/Dd8 amastigotes infected in golden hamsters assessed as inhibition of splenic parasite burden at 50 mg/kg, ip for 5 consecutive days initiated after 2 days of biopsy and measured on day 7 post last dose by Giemsa staining-based assay relative to control; type: functional; settings: MHOM/IN/80/Dd8, ip
In short: (§1)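 Golden hamster model infected with L. donovani. Treatment was 50 mg kg–1 given intraperitoneally for 5 consecutive days. Read-out was % inhibition of splenic parasite burden.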

Leishmania donovani [5] = assay: Antileishmanial activity against Leishmania donovani MHOM/IN/80/Dd8 amastigotes infected in golden hamsters assessed as inhibition of splenic parasite burden at 50 mg/kg, ip for 5 consecutive days initiated after 2 days of biopsy and measured on day 28 post last dose by Giemsa staining-based assay relative to control; type: functional; settings: MHOM/IN/80/Dd8, ip; in short: as §1
[6] = Cytotoxicity against mouse J774A.1 cells after 2 hrs by MTT assay; type: cell-based, J774.A1
In short: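 Mouse macrophage J-774A.1 cells obtained from NCCS, Pune, were used for the in vitro cytotoxicity assay. CC50 is the average of three independent assays, expressed as average ± standard error.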

Leishmania donovani [7] = assay: Antileishmanial activity against Leishmania donovani MHOM/IN/80/Dd8 amastigotes infected in golden hamsters assessed as inhibition of splenic parasite burden at 30 mg/kg, po for 5 consecutive days initiated after 2 days of biopsy and measured on day 7 post last dose by Giemsa staining-based assay relative to control; type: functional; settings: MHOM/IN/80/Dd8, po
[8] = Tmax in golden Syrian hamster at 50 mg/kg, po measured up to 24 hrs by LC-MS/MS analysis; type: ADME, organism-based, Mesocricetus auratus; settings: in vivo
In short: (§2)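 Single oral 50 mg kg–1 dose given to golden Syrian hamsters (n = 5). Compound quantified in serum over time up to 24 h by validated LC-MS/MS with electrospray ionization. Parameters came from non-compartmental analysis of the mean serum concentration–time profile and are reported as mean ± SEM of five animals.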

[9] = Apparent oral volume of distribution in golden Syrian hamster at 50 mg/kg measured up to 24 hrs by LC-MS/MS analysis; type: ADME, organism-based, Mesocricetus auratus; settings: in vivo; in short: as §2
[10] = AUClast in golden Syrian hamster at 50 mg/kg, po measured up to 24 hrs by LC-MS/MS analysis; type: ADME, organism-based, Mesocricetus auratus; parameters: time < 24 hr, dose 50 mg/kg, route oral; settings: in vivo; in short: as §2
[11] = Apparent oral clearance in golden Syrian hamster at 50 mg/kg measured up to 24 hrs by LC-MS/MS analysis; type: ADME, organism-based, Mesocricetus auratus; settings: in vivo; in short: as §2
[12] = MRT in golden Syrian hamster at 50 mg/kg, po measured up to 24 hrs by LC-MS/MS analysis; type: ADME, organism-based, Mesocricetus auratus; settings: in vivo; in short: as §2
Leishmania donovani [13] = assay: Antileishmanial activity against Leishmania donovani MHOM/IN/80/Dd8 amastigotes infected in golden hamsters assessed as inhibition of splenic parasite burden at 100 mg/kg, po for 5 consecutive days initiated after 2 days of biopsy and measured on day 7 post last dose by Giemsa staining-based assay relative to control; type: functional; settings: MHOM/IN/80/Dd8, po
[14] = Cmax in golden Syrian hamster at 50 mg/kg, po measured up to 24 hrs by LC-MS/MS analysis; type: ADME, organism-based, Mesocricetus auratus; parameters: dose 50 mg/kg, route oral; settings: in vivo; in short: as §2
Leishmania donovani [15] = assay: Antileishmanial activity against Leishmania donovani MHOM/IN/80/Dd8 amastigotes infected in golden hamsters assessed as inhibition of splenic parasite burden at 100 mg/kg, po for 5 consecutive days initiated after 2 days of biopsy and measured on day 28 post last dose by Giemsa staining-based assay relative to control; type: functional; settings: MHOM/IN/80/Dd8, po

Structure (SMILES)	IC50 (Leishmania donovani [1])	IC50 (Leishmania donovani [2])	selectivity ratio [3]	CC50 at 2 h [6]	also measured
CC(C)(C)n1nnnc1C(c1cccc([N+](=O)[O-])c1)N1CCc2c([nH]c3ccccc23)C1 (configuration not stated)	4.91 µM	3.86 µM	39	150 µM	inhibition in vivo at 50 mg/kg (Leishmania donovani [4]): 4.83%; inhibition in vivo at 50 mg/kg (Leishmania donovani [5]): 2.92%
CC(C)c1ccc(C(c2nnnn2C(C)(C)C)N2CCc3c([nH]c4ccccc34)C2)cc1 (configuration not stated)	3.56 µM	17.6 µM	7	130 µM	
O=[N+]([O-])c1ccc(C(c2nnnn2C2CCCCC2)N2CCc3c([nH]c4ccccc34)C2)cc1 (configuration not stated)	31 µM	≥ 50 µM			
CC(C)(C)n1nnnc1C(c1ccc(F)cc1)N1CCc2c([nH]c3ccccc23)C1 (configuration not stated)	2.71 µM	17.5 µM	3	48.8 µM	
Clc1ccccc1C(c1nnnn1C1CCCCC1)N1CCc2c([nH]c3ccccc23)C1 (configuration not stated)	≥ 100 µM	≥ 50 µM			
CC(C)(C)n1nnnc1C(c1ccc([N+](=O)[O-])cc1)N1CCc2c([nH]c3ccccc23)C1 (configuration not stated)	0.59 µM	3.78 µM	37	140 µM	inhibition in vivo at 50 mg/kg (Leishmania donovani [4]): 20.4%; inhibition in vivo at 50 mg/kg (Leishmania donovani [5]): 19.6%
COc1cc(C(c2nnnn2C(C)(C)C)N2CCc3c([nH]c4ccccc34)C2)cc(OC)c1OC (configuration not stated)	23.5 µM	≥ 50 µM			
Brc1ccc(C(c2nnnn2C2CCCCC2)N2CCc3c([nH]c4ccccc34)C2)cc1 (configuration not stated)	16.5 µM	≥ 50 µM			
COc1ccc(C(c2nnnn2C2CCCCC2)N2CCc3c([nH]c4ccccc34)C2)cc1OC (configuration not stated)	1.2 µM	3.31 µM	13	41.9 µM	
CC(C)(C)n1nnnc1C(c1ccccc1)N1CCc2c([nH]c3ccccc23)C1 (configuration not stated)	4.07 µM	5.41 µM	27	146 µM	inhibition in vivo at 50 mg/kg (Leishmania donovani [4]): 4.05%; inhibition in vivo at 50 mg/kg (Leishmania donovani [5]): 3.79%
CCCCCCCCCCCCCCCCOP(=O)([O-])OCC[N+](C)(C)C [MILTEFOSINE]			1.48	12.4 µM	inhibition in vivo at 30 mg/kg (Leishmania donovani [7]): 98.1%
Clc1ccc(C(c2nnnn2C2CCCCC2)N2CCc3c([nH]c4ccccc34)C2)cc1 (configuration not stated)	2.89 µM	2.08 µM	17	35.5 µM	
CC(C)(C)n1nnnc1C(c1ccc(Cl)cc1)N1CCc2c([nH]c3ccccc23)C1 (configuration not stated)	3.45 µM	14.2 µM	2	37 µM	
CC(C)(C)n1nnnc1C(c1ccc(C#N)cc1)N1CCc2c([nH]c3ccccc23)C1 (configuration not stated)	2.82 µM	16.4 µM	9	150 µM	
N#Cc1ccc(C(c2nnnn2C2CCCCC2)N2CCc3c([nH]c4ccccc34)C2)cc1 (configuration not stated)	≥ 100 µM	≥ 50 µM			
COc1ccc(C(c2nnnn2C(C)(C)C)N2CCc3c([nH]c4ccccc34)C2)cc1 (configuration not stated)	1.14 µM	4.32 µM	10	42 µM	
Fc1ccc(C(c2nnnn2C2CCCCC2)N2CCc3c([nH]c4ccccc34)C2)cc1 (configuration not stated)	14.5 µM	≥ 25 µM			
COc1ccc(C(c2nnnn2C2CCCCC2)N2CCc3c([nH]c4ccccc34)C2)cc1 (configuration not stated)	20.4 µM	≥ 50 µM			
COc1cc(C(c2nnnn2C2CCCCC2)N2CCc3c([nH]c4ccccc34)C2)cc(OC)c1OC (configuration not stated)	2.81 µM	1.57 µM	23	36 µM	Tmax [8]: 1.6 to 8 h; Vd/F [9]: 652 L/kg; AUC(0-t) at 24 h [10]: 844 ng·h/mL; CL/F [11]: 720 mL/min/kg; MRT [12]: 10.2 h; inhibition in vivo at 100 mg/kg (Leishmania donovani [13]): 50.9%; inhibition in vivo at 50 mg/kg (Leishmania donovani [4]): 75%; Cmax [14]: 76.2 to 83.5 ng/mL; inhibition in vivo at 50 mg/kg (Leishmania donovani [5]): 88.9%; inhibition in vivo at 100 mg/kg (Leishmania donovani [15]): 77.5%
CC(C)(C)n1nnnc1C(c1ccc(Br)cc1)N1CCc2c([nH]c3ccccc23)C1 (configuration not stated)	1.58 µM	3.77 µM	38	144 µM	inhibition in vivo at 50 mg/kg (Leishmania donovani [4]): 33.7%; inhibition in vivo at 50 mg/kg (Leishmania donovani [5]): 53.1%
COc1ccc(C(c2nnnn2C(C)(C)C)N2CCc3c([nH]c4ccccc34)C2)cc1OC (configuration not stated)	5.71 µM	16 µM	8	138 µM	
